Measurements reported in ChEMBL document CHEMBL4257483, “Design, synthesis and bioactivities of phenithionate analogues or derivatives for anti-schistosomiasis” (Medchemcomm, 2018).
Calls of active or inactive are those of the source.

Tests used:
Schistosoma haematobium = experiment: Antischistosomal activity against Schistosoma haematobium imago derived from infected mouse at 20 ug/ml after 72 hrs; type: functional, organism-based
Schistosoma japonicum [1] = experiment: Antischistosomal activity against Schistosoma japonicum infected in mouse at 25 mg/kg/day, po treated for 5 days measured after day 2 post last dose by ELISA; type: functional, organism-based
Outline: (§1)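 Male mice (20–22 g) infected via abdominal skin with 120–140 S. japonicum cercariae. From day 35 post-infection, dosed orally once daily for 5 days. Venous blood then clotted and centrifuged 15 min at 3500 rpm. Serum tested by triple dot ELISA and scored by spot colour: brown +++, yellow ++, slight yellow +, colourless –. DMSO blank.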

Schistosoma japonicum [2] = experiment: Antischistosomal activity against Schistosoma japonicum infected in mouse at 50 mg/kg/day, po treated for 5 days measured after day 6 post last dose by ELISA; type: functional, organism-based; outline: as §1
Schistosoma japonicum [3] = experiment: Antischistosomal activity against Schistosoma japonicum infected in mouse at 50 mg/kg/day, po treated for 5 days measured after day 5 post last dose by ELISA; type: functional, organism-based; outline: as §1
Schistosoma mansoni = experiment: Antischistosomal activity against Schistosoma mansoni imago derived from infected mouse at 20 ug/ml after 72 hrs; type: functional, organism-based
Schistosoma japonicum [4] = experiment: Antischistosomal activity against Schistosoma japonicum infected in mouse at 50 mg/kg/day, po treated for 5 days measured after day 7 post last dose by ELISA; type: functional, organism-based; outline: as §1
Schistosoma japonicum [5] = experiment: Antischistosomal activity against Schistosoma japonicum infected in mouse at 25 mg/kg/day, po treated for 5 days measured after day 4 post last dose by ELISA; type: functional, organism-based; outline: as §1
Schistosoma japonicum [6] = experiment: Antischistosomal activity against Schistosoma japonicum infected in mouse at 50 mg/kg/day, po treated for 5 days measured after day 4 post last dose by ELISA; type: functional, organism-based; outline: as §1
[7] = Lipid/water partition coefficient, log P of the compound; type: physicochemical
Schistosoma japonicum [8] = experiment: Antischistosomal activity against Schistosoma japonicum infected in mouse at 25 mg/kg/day, po treated for 5 days measured after day 6 post last dose by ELISA; type: functional, organism-based; outline: as §1
Schistosoma japonicum [9] = experiment: Antischistosomal activity against Schistosoma japonicum imago derived from infected mouse assessed as reduction in imago viability after 72 hrs; type: functional, organism-based
Outline: (§2)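 Worms perfused with cold heparinised HBSS from mice infected percutaneously with S. japonicum cercariae: larvae at 15 days post-infection (260–280 cercariae), adults at 35 days (120–140 cercariae). Five male and female worms per well in 10% calf serum RPMI 1640 with penicillin, streptomycin and amphotericin B. Preincubated 4 h at 37 °C, 5% CO2, then compounds added and viability recorded over 72 h. IC50 taken at 50% survival. DMSO blank.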

Schistosoma japonicum [10] = experiment: Antischistosomal activity against Schistosoma japonicum infected in mouse at 25 mg/kg/day, po treated for 5 days measured after day 3 post last dose by ELISA; type: functional, organism-based; outline: as §1
Schistosoma japonicum [11] = experiment: Antischistosomal activity against Schistosoma japonicum infected in mouse at 50 mg/kg/day, po treated for 5 days measured after day 9 post last dose by ELISA; type: functional, organism-based; outline: as §1
Schistosoma japonicum [12] = experiment: Antischistosomal activity against Schistosoma japonicum infected in mouse at 50 mg/kg/day, po treated for 5 days measured after day 2 post last dose by ELISA; type: functional, organism-based; outline: as §1
[13] = Dissociation constant, pKa of the compound; type: physicochemical
Schistosoma japonicum [14] = experiment: Antischistosomal activity against Schistosoma japonicum infected in mouse at 50 mg/kg/day, po treated for 5 days measured after day 3 post last dose by ELISA; type: functional, organism-based; outline: as §1
Schistosoma japonicum [15] = experiment: Antischistosomal activity against Schistosoma japonicum imago derived from infected mouse at 20 ug/ml after 72 hrs; type: functional, organism-based; outline: as §2
Schistosoma japonicum [16] = experiment: Antischistosomal activity against Schistosoma japonicum infected in mouse at 50 mg/kg/day, po treated for 5 days measured after day 1 post last dose by ELISA; type: functional, organism-based; outline: as §1
Schistosoma japonicum [17] = experiment: Antischistosomal activity against Schistosoma japonicum infected in mouse at 25 mg/kg/day, po treated for 5 days measured after day 7 post last dose by ELISA; type: functional, organism-based; outline: as §1
Schistosoma japonicum [18] = experiment: Antischistosomal activity against Schistosoma japonicum infected in mouse at 50 mg/kg/day, po treated for 5 days measured after day 8 post last dose by ELISA; type: functional, organism-based; outline: as §1
Schistosoma japonicum [19] = experiment: Antischistosomal activity against Schistosoma japonicum infected in mouse at 25 mg/kg/day, po treated for 5 days measured after day 1 post last dose by ELISA; type: functional, organism-based; outline: as §1
Schistosoma japonicum [20] = experiment: Antischistosomal activity against Schistosoma japonicum infected in mouse at 25 mg/kg/day, po treated for 5 days measured after day 5 post last dose by ELISA; type: functional, organism-based; outline: as §1
Schistosoma japonicum [21] = experiment: Antischistosomal activity against Schistosoma japonicum infected in mouse at 25 mg/kg/day, po treated for 5 days measured after day 8 post last dose by ELISA; type: functional, organism-based; outline: as §1
[22] = Acute toxicity in po dosed mouse infected with Schistosoma japonicum treated for 5 days; type: organism-based; details: in vivo
Schistosoma japonicum [23] = experiment: Antischistosomal activity against Schistosoma japonicum larva derived from infected mouse assessed as reduction in larva viability after 72 hrs; type: functional, organism-based; outline: as §2
Schistosoma japonicum [24] = experiment: Antischistosomal activity against Schistosoma japonicum infected in mouse at 25 mg/kg/day, po treated for 5 days measured after day 9 post last dose by ELISA; type: functional, organism-based; outline: as §1

O=[N+]([O-])c1ccc(Oc2ccc(NC(=S)Oc3ccc(O)cc3)cc2)cc1
275 mg/kg: LD50 at 120 h [22]
inactive: Activity (Schistosoma haematobium) | Activity (Schistosoma japonicum [2]) | Activity (Schistosoma mansoni) | Activity (Schistosoma japonicum [4]) | Activity (Schistosoma japonicum [11]) | Activity (Schistosoma japonicum [18]) | Activity (Schistosoma japonicum [21]) | Activity (Schistosoma japonicum [24])
active: Activity (Schistosoma japonicum [1]) | Activity (Schistosoma japonicum [3]) | Activity (Schistosoma japonicum [5]) | Activity (Schistosoma japonicum [6]) | Activity (Schistosoma japonicum [8]) | Activity (Schistosoma japonicum [10]) | Activity (Schistosoma japonicum [12]) | Activity (Schistosoma japonicum [14]) | Activity (Schistosoma japonicum [15]) | Activity (Schistosoma japonicum [16]) | Activity (Schistosoma japonicum [17]) | Activity (Schistosoma japonicum [19]) | Activity (Schistosoma japonicum [20])
8.02 µg/mL: IC50 (Schistosoma japonicum [9])
6.38 µg/mL: IC50 (Schistosoma japonicum [23])
5.01: logP [7]
9.23: pKa [13]
